From ChEMBL document CHEMBL4680377, “Discovery of a Novel Series of Pyridone-Based EP3 Antagonists for the Treatment of Type 2 Diabetes” (ACS Med Chem Lett, 2021)
Converted amounts (≈) assume the structure as drawn.

Experiments:
[1] = Metabolic stability in human liver microsomes assessed as intrinsic clearance half life; assay type: ADME, Microsome
[2] = AUClast in Sprague-Dawley rat at 10 mg/kg, po measured up to 24 hrs by LC-MS/MS analysis; assay type: ADME, organism-based; set-up: route oral, dose 10 mg/kg, time <=24; settings: in vivo
Summary of the method: (§1)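 Sprague-Dawley rats, n = 3 per route, sampled over 24 h. Full PK: iv 2 mg/kg in 20% HPbCD with po 10 mg/kg given either in 0.5% HPMC or in 20% HPbCD, depending on study. Fast PK: po only, 10 mg/kg in 0.5% HPMC.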

[3] = Oral bioavailability in Sprague-Dawley rat at 10 mg/kg measured up to 24 hrs by LC-MS/MS analysis; assay type: ADME, organism-based; settings: in vivo; summary of the method: as §1
[4] = Kinetic solubility of compound at pH 2; assay type: physicochemical; settings: buffer, read-out: Kinetic_solubility
[5] = Kinetic solubility of compound in PBS buffer; assay type: physicochemical; settings: read-out: Kinetic_solubility
[6] = Half life in Sprague-Dawley rat at 10 mg/kg, po measured up to 24 hrs by LC-MS/MS analysis; assay type: ADME, organism-based; settings: in vivo; summary of the method: as §1
[7] = Cmax in Sprague-Dawley rat at 10 mg/kg, po measured up to 24 hrs by LC-MS/MS analysis; assay type: ADME, organism-based; set-up: route oral, dose 10 mg/kg, time <=24; settings: in vivo; summary of the method: as §1
[8] = Metabolic stability in rat liver microsomes assessed as intrinsic clearance half life; assay type: ADME, Microsome
[9] = Plasma protein binding in rat; assay type: ADME, cell-free; settings: read-out: PPB (converted)
[10] = Clearance in Sprague-Dawley rat at 2 mg/kg, iv measured up to 24 hrs by LC-MS/MS analysis; assay type: ADME, organism-based; settings: in vivo; summary of the method: as §1
[11] = Volume of distribution at steady state in Sprague-Dawley rat at 2 mg/kg, iv measured up to 24 hrs by LC-MS/MS analysis; assay type: ADME, organism-based; settings: in vivo, read-out: Vdss; summary of the method: as §1
[12] = Plasma protein binding in human; assay type: ADME, cell-free; settings: read-out: PPB (converted)
[13] = target: T1, Prostaglandin E2 receptor EP3 subtype (Homo sapiens, UniProt P43115); assay: Antagonist activity at human EP3 expressed in CHO cells assessed as suppression of sulprostone-induced inhibition of forskolin induced cAMP production measured after 30 mins by HTR-FRET assay; assay type: functional, cell-based
T1 sequence (P43115 whole entry): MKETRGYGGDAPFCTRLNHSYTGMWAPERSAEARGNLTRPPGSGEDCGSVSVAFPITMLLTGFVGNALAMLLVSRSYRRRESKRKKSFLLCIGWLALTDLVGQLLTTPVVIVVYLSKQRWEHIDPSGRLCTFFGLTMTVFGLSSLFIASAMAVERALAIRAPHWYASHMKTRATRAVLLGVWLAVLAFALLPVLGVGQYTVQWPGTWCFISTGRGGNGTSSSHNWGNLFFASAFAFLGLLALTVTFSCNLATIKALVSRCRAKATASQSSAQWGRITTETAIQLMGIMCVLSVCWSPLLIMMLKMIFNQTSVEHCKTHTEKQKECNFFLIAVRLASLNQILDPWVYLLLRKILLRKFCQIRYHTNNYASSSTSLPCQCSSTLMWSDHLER

[14] = target: T1, Prostaglandin E2 receptor EP3 subtype; assay: Displacement of [3H]-PGE2 from human EP3 expressed in Chem-1 cell membranes incubated for 2 hrs by TopCount scintillation plate reader analysis; set-up: species or system Membrane
[15] = Apparent permeability across apical to basolateral side in dog MDCK cells; assay type: ADME, cell-based, Canis lupus familiaris
[16] = target: T2, Prostaglandin E2 receptor EP3 subtype (Rattus norvegicus, UniProt P34980); assay: Binding affinity to rat EP3
T2 sequence (P34980 whole entry): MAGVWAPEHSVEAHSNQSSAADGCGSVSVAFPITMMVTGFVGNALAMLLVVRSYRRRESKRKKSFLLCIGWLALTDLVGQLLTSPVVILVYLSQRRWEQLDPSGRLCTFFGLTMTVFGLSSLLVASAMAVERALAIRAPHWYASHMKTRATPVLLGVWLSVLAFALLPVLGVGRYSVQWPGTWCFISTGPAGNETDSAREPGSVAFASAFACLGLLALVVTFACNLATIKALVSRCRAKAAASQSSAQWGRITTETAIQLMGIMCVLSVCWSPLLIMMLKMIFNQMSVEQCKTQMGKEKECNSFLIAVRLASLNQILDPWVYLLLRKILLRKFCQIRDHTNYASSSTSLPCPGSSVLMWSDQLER

half-life [1] [h]	AUC(0-t) at 24 h [2] [µg·h/mL]	bioavailability [3] [%]	solubility kinetic [4] [µM]	solubility kinetic [5] [µM]	half-life [6] [h]	Cmax [7] [ng/mL]	half-life [8] [h]	fraction unbound [9]	clearance [10] [mL/min/kg]	Vd [11] [L/kg]	fraction unbound [12]	IC50 [13] [nM]	Ki [14] [nM]	Papp A→B [15] [×10⁻⁶ cm/s]	Ki [16] [nM]	Structure (SMILES)
> 3	100	54.9	21.7 (≈ 9.51 µg/mL)	30.8 (≈ 13.5 µg/mL)	9.8	8740	> 3	0.0018	0.93	0.24	0.0011	–	–	–	–	CCn1ncc2c(F)cc(-c3ccc(C(/C=C4\OC(=O)NC4=O)(CC)CC)c(=O)[nH]3)cc21
> 3	12.7	118	12.7 (≈ 5.34 µg/mL)	17.2 (≈ 7.23 µg/mL)	4	1230	> 3	–	15.6	1.96	–	39	17	–	–	C/C(=C1/OC(=O)NC1=O)C(c1ccc(-c2ccc3cccc(F)c3c2)[nH]c1=O)C(C)C (centres undefined)
2.07	218	–	25.1 (≈ 10.3 µg/mL)	21.1 (≈ 8.62 µg/mL)	–	44100	0.503	0.0021	–	–	0.0032	27	8	10.8	–	CC(C)[C@H](C[C@@H]1OC(=O)NC1=O)c1ccc(-c2ccc3cccc(F)c3c2)[nH]c1=O (relative stereo)
> 3	159	97.7	8 (≈ 3.25 µg/mL)	28 (≈ 11.4 µg/mL)	4.6	24600	> 3	0.0001	1.06	0.23	0.0008	–	–	9.9	1	CC(C)C(/C=C1\OC(=O)NC1=O)c1ccc(-c2ccc3cccc(F)c3c2)[nH]c1=O (centres undefined)
